“Also recorded” adds a separate entry of the source.
Columns and labels:
[1] = target: hERG (Homo sapiens, UniProt Q12809); assay: hERG electrophysiology; assay type: cell-based
[2] = test system: S. typhimurium strains TA98, TA100, TA1535, TA1537; assay: bacterial reverse mutation test; assay type: cell-based
Outline: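 GLP plate-incorporation Ames test per OECD 471 with S. typhimurium TA98, TA100, TA1535, TA1537 and E. coli WP2 uvrA, ± Aroclor 1254-induced male rat liver S9. An initial toxicity-mutation phase (1.5–5000 μg/plate) set the range for the confirmatory assay at 100, 333, 1000, 3333 and 5000 μg/plate. Negative and positive controls were included. Toxicity and precipitate were noted.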

[3] = test system: human peripheral blood lymphocytes (HPBL); assay: in vitro micronucleus test; assay type: cell-based
Outline: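 HPBL micronucleus test per OECD 487, GLP. Exposures: 4 h −S9, 4 h +S9 (Aroclor 1254-induced male rat liver), 24 h −S9. DMSO solvent; positive controls vinblastine (−S9) and cyclophosphamide (+S9). 4 h cultures were washed, then 20 h in cytochalasin B 6.0 μg/mL. Dose range from preliminary toxicity test (0.2–2000 μg/mL). Duplicate cultures: CBPI from ≥1000 cells; ≥2000 binucleated cells scored.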

[4] = 28-day dose-range finding dietary toxicity study; assay type: in vivo, CD [Crl:CD(SD)] rats
Outline: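 This 28-day dose-range-finding study used CD [Crl:CD(SD)] rats, 8/sex/group. Rats received test compound continuously in the diet at nominal 10, 30 or 100 mg/kg bw/day; controls got untreated diet. Dietary concentration (ppm) was adjusted weekly from body weight and food consumption to keep mg/kg bw/day doses constant. NOAEL was set from the 28-day findings.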

[5] = in vitro microsomal metabolism; assay type: in vitro ADME, Sprague-Dawley rat; details: 10 μM, 0.5 mg/mL, +NADPH, 120 min
[6] = cited from earlier work
[7] = toxicokinetics in 13-week dietary study; assay type: in vivo, Sprague-Dawley rats
[8] = target: CYP3A4 (Homo sapiens, UniProt P08684); assay: CYP inhibition, spectrofluorimetric; assay type: biochemical; details: recombinant human CYP3A4 expressed in insect Sf9 cells
CYP3A4, sequence (P08684 whole entry, canonical isoform): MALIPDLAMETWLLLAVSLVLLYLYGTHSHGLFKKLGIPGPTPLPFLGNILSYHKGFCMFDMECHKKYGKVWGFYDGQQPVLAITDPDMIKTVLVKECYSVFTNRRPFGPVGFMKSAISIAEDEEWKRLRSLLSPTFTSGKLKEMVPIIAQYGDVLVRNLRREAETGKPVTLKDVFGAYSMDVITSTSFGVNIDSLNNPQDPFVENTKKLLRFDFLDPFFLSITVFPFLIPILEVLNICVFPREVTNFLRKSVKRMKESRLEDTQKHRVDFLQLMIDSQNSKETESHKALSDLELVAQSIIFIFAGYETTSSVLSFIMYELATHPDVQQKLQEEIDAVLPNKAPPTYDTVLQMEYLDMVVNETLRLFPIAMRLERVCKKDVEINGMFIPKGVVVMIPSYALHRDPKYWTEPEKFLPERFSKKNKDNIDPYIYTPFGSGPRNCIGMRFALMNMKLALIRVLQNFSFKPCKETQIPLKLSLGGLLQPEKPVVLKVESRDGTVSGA
Outline: (§1)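 Inhibition was assayed with recombinant human CYP isoforms expressed in insect Sf9 cells. Turnover of spectrofluorimetric substrates was read by fluorescence. Test compound was tested at a single concentration of 10 μM.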

[9] = target: CYP2C19 (Homo sapiens, UniProt P33261); assay: CYP inhibition, spectrofluorimetric; assay type: biochemical; details: recombinant human CYP2C19 expressed in insect Sf9 cells
CYP2C19, sequence (P33261 whole entry): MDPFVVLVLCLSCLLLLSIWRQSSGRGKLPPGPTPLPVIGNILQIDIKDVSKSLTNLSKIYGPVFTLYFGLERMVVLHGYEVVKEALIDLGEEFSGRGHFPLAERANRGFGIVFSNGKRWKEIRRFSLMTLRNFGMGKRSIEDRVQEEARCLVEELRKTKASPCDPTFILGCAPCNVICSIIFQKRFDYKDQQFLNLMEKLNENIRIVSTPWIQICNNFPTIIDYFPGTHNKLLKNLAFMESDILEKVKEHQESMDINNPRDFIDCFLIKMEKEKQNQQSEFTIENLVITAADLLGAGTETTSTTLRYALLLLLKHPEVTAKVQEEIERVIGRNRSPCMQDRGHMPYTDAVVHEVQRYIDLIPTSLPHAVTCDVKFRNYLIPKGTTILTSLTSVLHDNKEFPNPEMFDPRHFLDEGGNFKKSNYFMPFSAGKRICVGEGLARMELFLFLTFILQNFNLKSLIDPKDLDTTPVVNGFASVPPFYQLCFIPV
Outline: as §1

[10] = solubility / dissolution; assay type: physicochemical; details: S8069 at 10 mg/mL; S2218 at all dose levels
[11] = single-dose pharmacokinetics and oral bioavailability; assay type: in vivo, Sprague-Dawley rats; details: for clearance: CL, S2218 iv 1 mg/kg bw
[12] = female, Sprague-Dawley, rat, plasma, iv, 1 mg/kg
[13] = female, Sprague-Dawley, rat, plasma, po, 10 mg/kg
[14] = female, Sprague-Dawley, rat, plasma, po, 30 mg/kg
[15] = female, Sprague-Dawley, rat, plasma, po, 100 mg/kg
[16] = male, Sprague-Dawley, rat, plasma, iv, 1 mg/kg
[17] = male, Sprague-Dawley, rat, plasma, po, 10 mg/kg
[18] = male, Sprague-Dawley, rat, plasma, po, 30 mg/kg
[19] = male, Sprague-Dawley, rat, plasma, po, 100 mg/kg

hERG, sequence (Q12809 whole entry): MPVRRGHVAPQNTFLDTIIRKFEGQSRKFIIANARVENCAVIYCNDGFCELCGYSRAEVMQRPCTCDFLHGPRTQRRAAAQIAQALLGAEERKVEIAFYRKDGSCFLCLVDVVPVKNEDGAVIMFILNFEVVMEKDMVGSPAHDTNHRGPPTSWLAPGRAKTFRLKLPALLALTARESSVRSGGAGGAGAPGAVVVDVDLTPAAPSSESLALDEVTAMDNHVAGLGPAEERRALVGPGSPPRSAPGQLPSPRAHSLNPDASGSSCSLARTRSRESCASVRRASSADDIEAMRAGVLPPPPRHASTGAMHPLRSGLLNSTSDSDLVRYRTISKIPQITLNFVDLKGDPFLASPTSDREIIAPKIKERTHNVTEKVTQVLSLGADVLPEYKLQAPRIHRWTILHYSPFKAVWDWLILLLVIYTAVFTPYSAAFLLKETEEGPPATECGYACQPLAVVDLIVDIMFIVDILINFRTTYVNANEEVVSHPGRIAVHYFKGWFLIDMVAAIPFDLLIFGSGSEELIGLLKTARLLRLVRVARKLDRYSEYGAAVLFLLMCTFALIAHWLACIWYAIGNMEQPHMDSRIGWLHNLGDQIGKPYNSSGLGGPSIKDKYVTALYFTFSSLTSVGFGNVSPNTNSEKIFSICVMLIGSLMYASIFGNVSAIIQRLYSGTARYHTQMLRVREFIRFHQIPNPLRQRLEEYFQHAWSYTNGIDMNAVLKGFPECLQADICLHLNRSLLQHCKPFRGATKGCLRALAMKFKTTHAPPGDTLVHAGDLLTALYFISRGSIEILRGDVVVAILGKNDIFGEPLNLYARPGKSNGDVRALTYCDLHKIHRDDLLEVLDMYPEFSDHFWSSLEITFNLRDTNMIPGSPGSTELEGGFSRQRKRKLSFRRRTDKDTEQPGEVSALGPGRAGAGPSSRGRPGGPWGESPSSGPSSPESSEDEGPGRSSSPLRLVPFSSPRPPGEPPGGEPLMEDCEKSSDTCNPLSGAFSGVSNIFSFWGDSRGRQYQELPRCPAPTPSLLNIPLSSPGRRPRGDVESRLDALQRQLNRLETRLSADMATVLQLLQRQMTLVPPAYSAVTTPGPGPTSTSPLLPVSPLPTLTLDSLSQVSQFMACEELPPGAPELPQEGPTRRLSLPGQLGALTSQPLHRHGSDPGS

For Cc1cc(C(=O)NC(C)(C)COc2cccc3c2C(N)=NS(=O)(=O)N3)cc(C)n1 [S2218, N-(1-((4-amino-2,2-dioxido-1H-benzo[c][1,2,6]thiadiazin-5-yl)oxy)-2-methylpropan-2-yl)-2,6-dimethylisonicotinamide], the inhibition at 10 μM [1] was under 10%, the “Reverse mutation (in vitro), result” value ([2]; 100–5000 μg/plate, plate incorporation, ±S9) was “not found to be mutagenic; also recorded: Negative” and the “cytotoxicity (background lawn / revertant colonies)” value ([2]; all tester strains, ±S9, up to 5000 μg per plate) was “No cytotoxicity”. For the same molecule, the “concentration at which precipitate was observed” value ([2]; confirmatory mutagenicity assay) was at least 3333 μg per plate, the “concentration at which precipitate was observed” value ([2]; initial toxicity-mutation assay) was 5000 μg per plate and the “Micronucleus formation (in vitro), result” value ([3]; 250–1000 μg/mL, 24 h exposure, −S9) was “negative for the induction of micronuclei”. For the same molecule, the “Micronucleus formation (in vitro), result” value ([3]; 500–2000 μg/mL, 4 h exposure, ±S9) was “neither clastogenic nor aneugenic; also recorded: negative for the induction of micronuclei”, the “cytotoxicity (55 ± 5% CBPI relative to vehicle control)” value ([3]; micronucleus assay, any dose, three treatment conditions) was “not observed” and the “concentration with visible precipitate” value ([3]; non-activated 24 h exposure) was at least 1000 µg/mL. For the same molecule, the “concentration with visible precipitate” value ([3]; non-activated and S9-activated 4 h exposure) was 2000 µg/mL, the Findings ([4]; 10, 30, 100 mg/kg bw/day food ad-mix) was “Slight increase in food consumption and mean body weight in males at 10 and 30 mg/kg bw/day” and the NOAEL at 28 days ([4]; both, CD [Crl:CD(SD)], rat, in vivo, oral) was 100 mg/kg/day. The “% MS (EIC) peak area of parent relative to time 0” value [5] was 96.5 ± 0.4%, the “photostability to UV light vs S6973 and S617” value [6] was “significantly improved photostability” and the “ACUM Ratio (dose-normalized AUC0-24h Day 91/Day 7)” value ([7]; 30 mg/kg bw, M + F) was 1.88. The “ACUM Ratio (dose-normalized AUC0-24h Day 91/Day 7)” value ([7]; 70 mg/kg bw, M + F) was 0.954, the “ACUM Ratio (dose-normalized AUC0-24h Day 91/Day 7)” value ([7]; 140 mg/kg bw, F) was 0.768 and the “ACUM Ratio (dose-normalized AUC0-24h Day 91/Day 7)” value ([7]; 140 mg/kg bw, M) was 4.55. For the same molecule, the “ACUM Ratio (dose-normalized AUC0-24h Day 91/Day 7)” value ([7]; 140 mg/kg bw, M + F) was 2.30, the inhibition at 10 μM [8] was at most 7% and the inhibition at 10 μM [9] was at most 7%. For the same molecule, the “state in 1% methylcellulose dosing formulation” value [10] was “formed a suspension”, the “female/male ratio of mean AUClast” value ([11]; IV 1 mg/kg) was 0.88 and the “female/male ratio of mean Cmax” value ([11]; IV 1 mg/kg) was 1.06. The t1/2 ([11]; S2218 oral gavage 10 mg/kg bw, M, 10 mg/kg) was 45.8 ± 4.38 min, the bioavailability ([11]; both, Sprague-Dawley, rat, plasma, po, %F, both test articles, male and female rats, all doses) was 0.14 to 0.77% and the AUC(0-t) [11, 12] was 440 ± 57.1 ng·h/mL. The Cmax [11, 12] was 3.15 ± 0.399 µg/mL, the Tmax [11, 12] was 1.98 min and the Vd [11, 12] was 0.575 L/kg. It also gave a clearance ([11]; female, Sprague-Dawley, rat, plasma, iv, 1 mg/kg, F) of 38.3 mL/min/kg, a half-life ([11]; female, Sprague-Dawley, rat, plasma, iv, 1 mg/kg, t1/2, S2218 iv 1 mg/kg bw, F) of 10.4 ± 0.24 min and an AUC(0-t) [11, 13] of 19.1 ± 10.5 ng·h/mL. The Cmax [11, 13] was 0.0221 ± 0.00855 µg/mL, the Tmax [11, 13] was 18.8 ± 7.5 min and the AUC(0-t) [11, 14] was 37.7 ± 14 ng·h/mL. It also gave a Cmax [11, 14] of 0.0368 ± 0.0148 µg/mL, a Tmax [11, 14] of 18.8 ± 7.5 min and an AUC(0-t) [11, 15] of 65.9 ± 34.6 ng·h/mL. It also gave a Cmax [11, 15] of 0.0387 ± 0.0204 µg/mL, a Tmax [11, 15] of 15 min and a half-life ([11]; female, Sprague-Dawley, rat, plasma, po, mean t1/2 of S2218 in plasma, oral dose of S2218 or S8069, female rats) of 45 to 75 min. For the same molecule, the “CL as % of hepatic blood flow” value ([11]; iv, F) was 69.6%, the “Vss as % of total body water volume” value ([11]; iv, F) was 86.1% and the “CL as % of hepatic blood flow” value ([11]; iv, M) was 60.9%. The “Vss as % of total body water volume” value ([11]; iv, M) was 80.2%, the AUC(0-t) [11, 16] was 500 ± 47.9 ng·h/mL and the Cmax [11, 16] was 2.98 ± 0.291 µg/mL. It also gave a Tmax [11, 16] of 1.98 min, a Vd [11, 16] of 0.536 L/kg and a clearance ([11]; male, Sprague-Dawley, rat, plasma, iv, 1 mg/kg, M) of 33.5 mL/min/kg. It also gave a half-life ([11]; male, Sprague-Dawley, rat, plasma, iv, 1 mg/kg, t1/2, S2218 iv 1 mg/kg bw, M) of 11.1 ± 1.56 min, an AUC(0-t) [11, 17] of 18.1 ± 4.84 ng·h/mL and a Cmax [11, 17] of 0.0168 ± 0.00603 µg/mL. It also gave a Tmax [11, 17] of 18.8 ± 7.5 min, an AUC(0-t) [11, 18] of 33.2 ± 20.7 ng·h/mL and a Cmax [11, 18] of 0.0312 ± 0.0146 µg/mL. The Tmax [11, 18] was 22.5 ± 8.64 min, the AUC(0-t) [11, 19] was 96.6 ± 31.4 ng·h/mL and the Cmax [11, 19] was 0.0763 ± 0.0288 µg/mL. It also gave a Tmax [11, 19] of 20 ± 8.64 min and a half-life ([11]; male, Sprague-Dawley, rat, plasma, po, mean t1/2 of S2218 in plasma, oral dose of S2218 or S8069, male rats) of 40.2 to 51.6 min.

Reference: article PMC5615155 (Toxicology Reports, 2017)
